Converted amounts (≈) assume the structure as drawn. The source made the active and inactive calls. The calls are words filed in the database; no cut-off is given here.
Tests used:
Staphylococcus aureus = test: Antimicrobial activity against methicillin-resistant Staphylococcus aureus ATCC 43300 by antimicrobial susceptibility test; assay type: functional, organism-based
[1] = test system: Mycobacterium intracellulare; test: Antimicrobial activity against Mycobacterium intracellular ATCC 23068 by alamar blue method; assay type: functional, organism-based
Summary of the method: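 Modified Alamar Blue procedure, highest concentration 20 µg/mL. IC50 taken from dose-response curves, with amphotericin B as positive control.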

Leishmania major = test: Antileishmanial activity against Leishmania major MRHO/IR/75/ER promastigotes after 72 hrs by alamar blue assay; assay type: functional, organism-based
Summary of the method: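 Alamar Blue read-out against promastigotes, with pentamidine and amphotericin B as reference standards.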

Cryptococcus neoformans = test: Antimicrobial activity against Cryptococcus neoformans ATCC 90113 by broth dilution method; assay type: functional, organism-based
Candida albicans = test: Antimicrobial activity against Candida albicans ATCC 90028 by broth dilution method; assay type: functional, organism-based
Nakaseomyces glabratus = test: Antimicrobial activity against Candida glabrata ATCC 90030 by broth dilution method; assay type: functional, organism-based
Pichia kudriavzevii = test: Antimicrobial activity against Candida krusei ATCC 6258 by broth dilution method; assay type: functional, organism-based
Aspergillus fumigatus = test: Antimicrobial activity against Aspergillus fumigatus ATCC 90906 by broth dilution method; assay type: functional, organism-based
Vero = test: Cytotoxicity against african green monkey Vero cells at 25 ug/ml; assay type: cell-based; settings: chlorocebus sabaeus

CCCCCCCC/C=C\CCCCCCCc1cc(O)cc(O)c1
IC50 (Staphylococcus aureus): 8 µg/mL (≈ 23.1 µM) | IC50 [1]: 10 µg/mL (≈ 28.9 µM)

N=C(N)c1ccc(OCCCCCOc2ccc(C(=N)N)cc2)cc1 [PENTAMIDINE]
IC50 (Leishmania major): 0.6 µg/mL (≈ 1.76 µM) | IC90 (Leishmania major): 1.9 µg/mL (≈ 5.58 µM)

C[C@@H]1[C@H](O)[C@@H](C)/C=C/C=C/C=C/C=C/C=C/C=C/C=C/[C@H](O[C@@H]2O[C@H](C)[C@@H](O)[C@H](N)[C@@H]2O)C[C@@H]2O[C@](O)(C[C@@H](O)C[C@@H](O)[C@H](O)CC[C@@H](O)C[C@@H](O)CC(=O)O[C@H]1C)C[C@H](O)[C@H]2C(=O)O [AMPHOTERICIN B]
IC50 (Cryptococcus neoformans): 0.75 µg/mL (≈ 0.812 µM)

CCCCCCCCCCCCCCCCCc1cc(O)cc(O)c1
Activity (Candida albicans): inactive | Activity (Nakaseomyces glabratus): inactive | Activity (Pichia kudriavzevii): inactive | Activity (Aspergillus fumigatus): inactive

O=C(O)c1cn(C2CC2)c2cc(N3CCNCC3)c(F)cc2c1=O [CIPROFLOXACIN]
IC50 [1]: 0.4 µg/mL (≈ 1.21 µM)

C=CCCC/C=C\C/C=C\CCCCCCCc1cc(O)cc(O)c1
IC50 (Staphylococcus aureus): 2.5 µg/mL (≈ 7.3 µM) | IC50 (Leishmania major): 3.6 µg/mL (≈ 10.5 µM) | IC90 (Leishmania major): 7 µg/mL (≈ 20.4 µM) | Activity (Vero): Non-toxic

CCCCC/C=C\C/C=C\CCCCCCCc1cc(O)cc(O)c1
IC50 (Staphylococcus aureus): 6.5 µg/mL (≈ 18.9 µM)

CCCCCCCCCCCCCCCc1cc(O)cc(O)c1
Activity (Candida albicans): inactive | Activity (Nakaseomyces glabratus): inactive | Activity (Pichia kudriavzevii): inactive | Activity (Aspergillus fumigatus): inactive

C=CCCC/C=C\C=C\CCCCCCCCc1cc(O)cc(O)c1
IC50 (Staphylococcus aureus): 15 µg/mL (≈ 43.8 µM)
